Assay results pooled from the literature.
Protocols differ between the studies behind these lines.
Cell line: CCRF-CEM
Observed: cell growth or viability

Compound	technique	time	IC50 [µM]
O=C1C(=Cc2ccccc2)CN(C(=O)CCCC(=O)N2CC(=Cc3ccccc3)C(=O)C(=Cc3ccccc3)C2)CC1=Cc1ccccc1	–	72 h	2.03
O=C(CN1C(=O)SC(=Cc2ccccc2)C1=O)Nc1ccc(F)cc1F	MTT	48 h	32.3
COc1cc(OC)cc(C(=O)c2cc3c(-c4ccccc4)c(OC)ccc3o2)c1	–	72 h	> 50
CC[C@]1(O)C[C@@H]2CN(CCc3c([nH]c4ccccc34)[C@@](C(=O)OC)(c3cc4c(cc3OC)N(C)[C@H]3[C@@](O)(C(=O)OC)[C@H](OC(C)=O)[C@]5(CC)C=CCN6CC[C@]43[C@@H]65)C2)C1	MTT	72 h	0.002
COC(=O)c1cc(CCc2ccccc2OC)sc1N	–	48 h	1.2
O=C(CN1C(=O)SC(=Cc2ccccc2)C1=O)Nc1nc2c(Cl)cccc2s1	MTT	48 h	35.1
COc1ccc(CCc2cc(C#N)c(N)s2)cc1	–	48 h	7.2
COc1ccc(/C=C\c2cc(OC)c(OC)c(OC)c2)cc1O	–	72 h	0.0018
O=C1C(=Cc2ccccc2)CN(C(=O)C=CC(=O)N2CC(=Cc3ccccc3)C(=O)C(=Cc3ccccc3)C2)CC1=Cc1ccccc1	–	72 h	7.75
COc1cc(OC)cc(C(=O)c2cc3c(-c4ccccc4)c(O)ccc3o2)c1	–	72 h	9.6
O=C1NC(=NCc2cccs2)S/C1=C\c1ccc2ncccc2c1	–	–	2.5
CC(=O)O[C@H]1C(=O)[C@@]2(C)[C@H]([C@H](OC(=O)c3ccccc3)[C@]3(O)C[C@H](OC(=O)[C@H](O)[C@@H](NC(=O)c4ccccc4)c4ccccc4)C(C)=C1C3(C)C)[C@]1(OC(C)=O)CO[C@@H]1C[C@@H]2O	MTT	48 h	0.31
O=C1C(=Cc2ccccc2)CN(C(=O)C=CC=CC(=O)N2CC(=Cc3ccccc3)C(=O)C(=Cc3ccccc3)C2)CC1=Cc1ccccc1	–	72 h	39.2
COc1ccccc1C(=O)c1cc2c(-c3ccccc3)c(O)ccc2o1	–	72 h	19
N#Cc1cc(CCc2ccccc2)sc1N	–	48 h	32
Cc1ccc(C=C2SC(=O)N(CC(=O)Nc3ccc(F)cc3F)C2=O)cc1C	MTT	48 h	31.9
CCOC(=O)c1c(N)sc(CCc2cc(OC)ccc2OC)c1C(=O)OCC	–	48 h	20
CCC[C@H](Nc1nc(-c2ccc(NC(=O)NCC)c(OC)c2)ncc1C)c1cccnc1	fluorescence	72 h	0.0036
O=C1C(=Cc2ccccc2)CN(C(=O)CCCCCCC(=O)N2CC(=Cc3ccccc3)C(=O)C(=Cc3ccccc3)C2)CC1=Cc1ccccc1	–	72 h	2.28
CCOC(=O)c1cc(CCc2ccc(OC)cc2)sc1N	–	48 h	1.9
O=C(CN1C(=O)SC(=Cc2ccc(F)cc2)C1=O)Nc1ccc(Cl)cc1C(F)(F)F	MTT	48 h	38
COc1ccc(OC)c(-c2cc(C#N)c(N)s2)c1	–	48 h	12
COc1ccc(C(=O)c2cc3c(-c4ccccc4)c(O)ccc3o2)cc1	–	72 h	0.88
